# Test results as given in ChEMBL document CHEMBL4152356, “Amphipathic sulfonamidobenzamides mimicking small antimicrobial marine natural products; investigation of antibacterial and anti-biofilm activity against antibiotic resistant clinical isolates” (Bioorg Med Chem, 2018).
# Activity calls are given as the source filed them.
# Legend:
# MRC5 = test: Cytotoxicity against human MRC5 cells after 72 hrs by MTS assay; type: cell-based; conditions: MRC5, 72 h
# In short: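 MRC-5 lung fibroblasts in DMEM with 10% FBS, 37 °C, 5% CO2; seeded at 4000 cells/well, adhered 24 h, medium replaced. Two-fold dilutions up to 100 µg/ml for 72 h, then MTS for 1 h and absorbance at 485 nm. Controls were 1% DMSO (negative) and 0.5% Triton X-100 (positive). EC50 is the concentration giving 50% inhibition of survival.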
# Escherichia coli = test: Antibacterial activity against Escherichia coli clinical isolates after 24 hrs by microdilution method; type: functional
# In short: (§1)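 Clinical isolate screen by broth microdilution with about 1-1.2 × 10^6 cells/ml and 24 h incubation. MIC is the lowest concentration with no growth. For isolate collections, MIC90 is the MIC inhibiting ≥90% of isolates. Multidrug resistance was defined as resistance to at least […] antimicrobial class.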
# Pseudomonas aeruginosa [1] = test: Antibacterial activity against Verona integron-encoded metallo-beta-lactamase 2-producing Pseudomonas aeruginosa K347 clinical isolate after 24 hrs by microdilution method; type: functional; conditions: K347, 24 h; in short: as §1
# [2] = tested on: Staphylococcus epidermidis; test: Antibacterial activity against methicillin resistant Staphylococcus epidermidis RP62A ATCC 35984/CCUG 31568 after 48 hrs by microdilution method; type: functional; conditions: RP62A ATCC 35984/CCUG 31568, 48 h
# In short: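 Broth microdilution (modified CLSI M07-A9) against the MRSE reference strain. Inoculum of about 2.5-3 × 10^4 cells/ml in Mueller-Hinton broth mixed 1:1 with serial compound dilutions; final DMSO ≤1%. Incubated 35 °C, 48 h.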
# Pseudomonas aeruginosa [3] = test: Antibacterial activity against imipenem 14-type carbapenemase-producing Pseudomonas aeruginosa K4424 clinical isolate after 24 hrs by microdilution method; type: functional; conditions: K4424, 24 h; in short: as §1
# Staphylococcus aureus [4] = test: Antibacterial activity against methicillin resistant Staphylococcus aureus N315 clinical isolate after 24 hrs by microdilution method; type: functional; conditions: N315, 24 h
# In short: (§2)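 Broth microdilution in Mueller-Hinton broth (modified CLSI M07-A9), clinical isolates at about 1-1.2 × 10^6 cells/ml. Inoculum mixed 1:1 with serial compound dilutions; stocks made in up to 100% DMSO, final DMSO ≤1%. Incubated 24 h.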
# Klebsiella pneumoniae [5] = test: Antibacterial activity against New Delhi metallo-beta-lactamase 1/oxacillinase 181-producing Klebsiella pneumoniae 50531633 clinical isolate after 24 hrs by microdilution method; type: functional; conditions: Klebsiella pneumoniae, 50531633, 24 h; in short: as §1
# Staphylococcus aureus [6] = test: Antibacterial activity against Staphylococcus aureus ATCC 9144 after 48 hrs by microdilution method; type: functional; conditions: ATCC 9144, 48 h
# In short: (§3)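 Broth microdilution (CLSI M07-A9, modified) in Mueller-Hinton broth; inoculum about 2.5-3 × 10^4 cells/ml mixed 1:1 with serial compound dilutions. Stock solutions in up to 100% DMSO, final DMSO ≤1%. Incubated 35 °C for 48 h.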
# Enterococcus faecium = test: Antibacterial activity against vancomycin resistant Enterococcus faecium 50,758,899 clinical isolate after 24 hrs by microdilution method; type: functional; conditions: Enterococcus faecium, 50,758,899, 24 h; in short: as §2
# Staphylococcus aureus [7] = test: Antibacterial activity against Staphylococcus aureus clinical isolates after 24 hrs by microdilution method; type: functional; in short: as §1
# Klebsiella pneumoniae [8] = test: Antibacterial activity against Klebsiella pneumoniae clinical isolates after 24 hrs by microdilution method; type: functional; in short: as §1
# Bacillus subtilis = test: Induction of membrane disruption in Bacillus subtilis 168 expressing luciferase at 4 ug/ml […] by luminescence assay; type: functional, organism-based; conditions: subsp. subtilis str. 168
# [9] = Selectivity index, ratio of EC50 for human RBC to MIC for methicillin resistant Staphylococcus epidermidis RP62A ATCC 35984/CCUG 31568; type: toxicity; conditions: human red blood cells (RBC), read-out: Selectivity Index
# In short: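 SI = hemolytic EC50 / MRSE MIC. Hemolysis: washed human RBCs (heparinized blood, healthy adult donor) at 10% in PBS pH 7.4, mixed 9:1 with serial compound dilutions, 37 °C for 1 h. 0.05% Triton X-100 set 100% lysis, 0.5% DMSO set baseline. MIC from MHB microdilution, 35 °C, […].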
# [10] = tested on: Corynebacterium glutamicum; test: Antibacterial activity against Corynebacterium glutamicum ATCC 13032 after 48 hrs by microdilution method; type: functional; conditions: ATCC 13032, 48 h; in short: as §3
# Acinetobacter baumannii = test: Antibacterial activity against colistin-resistant oxacillinase 23-producing Acinetobacter baumannii K63-58 clinical isolate after 24 hrs by microdilution method; type: functional; conditions: K63-58, 24 h; in short: as §2
Compound,EC50 (MRC5) [µg/mL],MIC (Escherichia coli) [µg/mL],MIC (Pseudomonas aeruginosa [1]) [µg/mL],MIC [2] [µg/mL],MIC (Pseudomonas aeruginosa [3]) [µg/mL],MIC (Staphylococcus aureus [4]) [µg/mL],MIC (Klebsiella pneumoniae [5]) [µg/mL],MIC (Staphylococcus aureus [6]) [µg/mL],MIC (Enterococcus faecium) [µg/mL],MIC (Staphylococcus aureus [7]) [µg/mL],MIC (Klebsiella pneumoniae [8]) [µg/mL],Activity (Bacillus subtilis),selectivity ratio [9],MIC [10] [µg/mL],MIC (Acinetobacter baumannii) [µg/mL]
CN(c1ccc(C(=O)NCCCNC(=N)N)cc1)S(=O)(=O)c1cc(C(C)(C)C)cc(C(C)(C)C)c1.Cl,36,16,> 32,4,32,8,≥ 32,4,8,4,32,Active,14,2,≥ 32
CC(C)(C)c1cc(C(C)(C)C)cc(S(=O)(=O)Nc2cc3ccccc3cc2C(=O)NCCNC(=N)N)c1.Cl,55,8,> 64,4,> 64,4,> 32,4,8,4,16 to 32,–,6,2,32
